# Screens deposited in PubChem BioAssay by several laboratories.
# aDG glyco up: increases alpha dystroglycan glycosylation; Pro5-aDG cells, alpha-DG glycosylation AlphaScreen (IIH6); 0% Pro5, 100% B10-LARGE cell signal; activation, % at 10 µM; 360,000 tested, 0.22% active; AID 624168;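 active = activation of at least 8% versus controls, or a plate z-score of at least 8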;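 note: Pro5 are CHO cells carrying HIG-tagged alpha-DG that lacks glycosylation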
# procasp7 counter: counter-screen: procaspase-7 (human) activation; activation, % at 8.5 µM; recombinant procaspase-7, Ac-DEVD-pNA absorbance 405 nm; D23A/D198A/D206A triple mutant, cannot self-cleave; scale: DMSO 0, 5 µM enzyme 100; AID 463210; 330,000 tested, 0.093% active;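 active = percent activation above the screen-wide mean plus 3 SD, cut at about 25% in these data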
#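 signal = Epi-absorbance of released pNA at 405 nm, two timepoints | assay system = Uncleavable procaspase-7 mutant enzyme | reagent = Ac-DEVD-pNA substrate, 400 µM as added | times = 1 h enzyme–compound preincubation and 2 h substrate reaction, both 25 °C | benchmarks = low DMSO alone, high DMSO plus 5 µM PC-7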
# MPTP block: permeability transition pore inhibition; isolated mouse mitochondria, Ca2+ swelling absorbance, 30 min; inhibition, % at 10 µM; 360,000 tested, 1.4% active;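 active = inhibition of 50% or more, scaled per plate between neutral and stimulator controls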;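 note: 0% = DMSO wells given calcium and 100% = 1 mM EGTA wells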
# proCasp3 act: activators of human procaspase-3 | P42574 | recombinant procaspase-3 D3A, Ac-DEVD-pNA absorbance 405 nm | activation, % at 8.5 µM | 330,000 tested, 0.11% active | AID 463141;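 active = activation above the mean of all tested compounds plus 3 SD, cut at about 21% in these data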;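 note: 0% = DMSO alone and 100% = DMSO wells spiked with extra 5 µM PC-3 D3A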
# Target sequence (P42574 whole entry D9A/D28A/D175A): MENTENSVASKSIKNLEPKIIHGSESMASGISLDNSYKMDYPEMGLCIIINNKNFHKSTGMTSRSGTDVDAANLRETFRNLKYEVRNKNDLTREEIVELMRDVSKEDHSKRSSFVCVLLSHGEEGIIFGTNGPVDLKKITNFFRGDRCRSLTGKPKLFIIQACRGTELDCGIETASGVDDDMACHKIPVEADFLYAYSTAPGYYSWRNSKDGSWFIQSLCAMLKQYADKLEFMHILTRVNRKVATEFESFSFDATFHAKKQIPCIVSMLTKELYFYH
#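 Assay system – Procaspase-3 D3A mutant, all three cleavage aspartates alanine · Controls – DMSO-only low control, 5 µM PC-3 D3A high control · Schedule – 1 h compound preincubation, 2 h substrate hydrolysis at 25 °C · Signal – 405 nm absorbance of p-nitroaniline, reads at 0 and 120 min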
# GRIN3A LBD mod: NR3A (human) ligand-binding domain modulation | NR3A LBD differential scanning fluorimetry, Tm shift; 0% = protein alone, 100% = glycine-bound protein | Tm shift relative to glycine control, % at 25 µM | 340,000 tested, 2.5% active;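 active = melting temperature shift of at least 10% of the positive control shift, at one fixed dose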
# Rh123 counter: Rhodamine 123 counter-screen of mitochondrial pore hits; shares compounds with MPTP block; isolated mitochondria, membrane potential, Rhodamine 123 fluorescence; inhibition, % at 10 µM; 5,000 tested, 78% active; AID 624504; in the data active = inhibition above about 22%;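 note: 0% = DMSO vehicle and 100% = positive control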
# MPTP abs DR: dose response confirmation of mitochondrial permeability transition pore inhibitors. 780 tested, 58% active. IC50, µM. shares compounds with MPTP block. isolated mitochondria swelling, absorbance; in the data active = IC50 below about 20 µM
# MPTP cs DR: counter-screen for mitochondrial permeability transition pore inhibitors, dose response; 780 tested, 49% active; isolated mitochondria counterscreen, fluorescence read-out; shares compounds with MPTP block; IC50, µM; in the data active = IC50 below about 80 µM
# * marks the source's active call; other numbers are inactive results; i = inactive; . = no result shown. Compounds with a hit are over-represented: about 3.7% of the library has one in this group of screens.
SMILES,aDG glyco up,procasp7 counter,MPTP block,proCasp3 act,GRIN3A LBD mod,Rh123 counter,others
COc1ccc(C2CC(c3cccs3)=NN2c2ccc(C=O)cc2)cc1 (stereo unspecified),.,-38,.,-61,4,.,
O=C(Nc1ccc(Cl)cc1)N(C1=NCCC1)c1ccc(OC(F)F)cc1,0,-4,90*,6,23*,99*,
O=C(Nc1nc(-c2cccnc2)cs1)c1cccc([N+](=O)[O-])c1,0,4,-1,-2,-3,.,
COc1ccc(C2=CCCC2)c(OC)c1,0,.,-1,.,0,.,
CCOc1ccc(Oc2cc(NC(=O)c3ccco3)cc([N+](=O)[O-])c2)cc1,0,3,24,-2,9,.,
COc1ccc(NC(=O)N(C)[C@H]2C[C@H]3c4[nH]c5ccc(-c6cccc(C)c6)cc5c4CCN3C[C@H]2[C@H](C)O)cc1,1,.,0,.,.,.,
CC(=O)c1cccc(NC(=S)NCCCCc2ccccc2)c1,0,9,68*,-6,-2,81*,
O=C(COc1ccc2ccccc2c1)Nc1ccc(Cc2ccncc2)cc1,0,9,94*,-3,-11,88*,
Cc1cc(Br)cc(/C=N/NC(=O)c2ccc3c(c2)OCO3)c1O,0,-48,65*,-23,6,49*,
O=C(NC(=O)c1c(F)cccc1F)Nc1cccc(Oc2ncc(Cl)cn2)c1,0,.,0,.,1,.,
CC(=O)NC(NC(=S)Nc1ccc(S(N)(=O)=O)cc1)C(Cl)(Cl)Cl (stereo unspecified),0,4,2,-8,-1,.,
COC(=O)c1ccc(NC(=S)NCCc2ccccc2C)cc1,0,4,100*,-3,29*,83*,
CCOC(=O)N(CC)OC(=O)Nc1ccc(Cl)cc1,0,0,57*,4,-1,63*,
O=C(Nc1cccc([N+](=O)[O-])c1)Nc1ccc2c(c1)CCC2,1,0,86*,3,34*,76*,
Fc1c(F)c(C(F)(F)F)c(F)c(F)c1N/N=C\c1cccs1,0,-6,87*,4,22*,70*,
O=C(COc1cccc(F)c1)N[C@@H](Cc1ccccc1)c1nc2ccccc2[nH]1,0,8,16,12,-5,.,
CC(C)CCNc1nc(-c2ccco2)c2c(c1C#N)CCCC2,0,-15,0,-22,0,.,
Cc1ccc(C(=O)Nc2cccc(C(F)(F)F)c2)cc1NC(=O)c1c[nH]c2cc(C(F)(F)F)ccc2c1=O,0,3,10,8,-3,.,
O=C(Nc1ccc(Cl)c([N+](=O)[O-])c1)c1ccco1,0,-16,0,8,-3,.,
Cc1ccc(NNC(=O)C(O)(c2cccc(C(F)(F)F)c2)c2cccc(C(F)(F)F)c2)cc1,0,-8,72*,-3,26*,69*,
CCc1ccccc1Nc1ncnc2ccccc12,0,1,1,0,-2,.,
S=C(NCc1ccncc1)Nc1ccc(Cl)cc1Cl,0,-1,12,-5,0,.,
CC(C)NC(=O)NC(=O)COC(=O)c1ccccc1Oc1ccccc1,0,-7,-2,5,2,.,
[O-][n+]1c2c(c3c4non(O)c4ccc31)CCCC2,0,-2,96*,3,-3,83*,
CCc1nc2c(cnn2-c2ccc(F)cc2)c(=O)n1-c1ccc(N2CCC(C)CC2)cc1,0,-3,76*,9,0,2,MPTP abs DR=7.3*;MPTP cs DR=21*
